For orientation: IC50 means the concentration that gives 50% inhibition. One may read the logP as a log measure of how a compound divides between an organic and an aqueous phase. What is called AUC(0-t) is the area under the concentration-time curve up to a stated or last time point. The term bioavailability denotes the share of a dose that reaches the circulation, judged against a reference dose that is usually intravenous. By AUC(0-inf) is commonly meant the area under the concentration-time curve extrapolated to infinity.

The source made the active and inactive calls. The rule behind the calls is not given here.

Data set [1] addresses MMP-2/MMP-9 (Homo sapiens) (UniProt P08253+P14780). The experiment in a line: Selectivity ratio of IC50 for human recombinant MMP9 to IC50 for human recombinant MMP2. The procedure, abridged: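 IC50 values against MMP-2 and MMP-9 were each measured by a fluorimetric enzyme assay, with a reference inhibitor run alongside as positive control. The selectivity ratio is the MMP-9 IC50 divided by the MMP-2 IC50.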

In data set [2] the target is 72 kDa type IV collagenase (Homo sapiens, UniProt P08253). The data set is described as follows: Inhibition of human recombinant MMP2 using Mca-Pro-Leu-Gly-Leu-Dpa-Ala-Arg-NH2 as substrate preincubated for 60 mins followed by substrate addition by fluorimetric analysis.
For data set [3], the target named is Matrix metalloproteinase-9 (Homo sapiens, UniProt P14780). The experiment in a line: Inhibition of human recombinant MMP9 using Mca-Pro-Leu-Gly-Leu-Dpa-Ala-Arg-NH2 as substrate preincubated for 60 mins followed by substrate addition by fluorimetric analysis.
Data set [4] is described as follows: Lipid-water partition coefficient, logP of compound. In kind it is physicochemical.
Data set [5] can be described thus: AUC (0 to 24 hrs) in Sprague-Dawley rat at 10 mg/kg, iv by LC-MS/MS method. In kind it is ADME, organism-based. Further details: time < 24 hr, dose 10 mg/kg, route intravenous. To be noted: in vivo.
The subject of data set [6] is Rattus norvegicus. The data set is described as follows: Apparent volume of distribution in Sprague-Dawley rat at 10 mg/kg, po after 15 mins to 24 hrs by LC-MS/MS method. To be noted: in vivo. In kind it is ADME, organism-based. The procedure, abridged:
(§1)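 Sprague-Dawley rats were dosed at 10 mg/kg, either intravenously or orally. AUC0-24h, AUC0-∞, Vz, t1/2z and CLz were derived for each route.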

Data set [7] in a line: Terminal half life in Sprague-Dawley rat at 10 mg/kg, po by LC-MS/MS method. In kind it is ADME, organism-based. To be noted: in vivo, read-out: beta t1/2 (converted). The procedure, abridged:
as §1

A short description of data set [8]: Oral bioavailability in Sprague-Dawley rat at 10 mg/kg by LC-MS/MS method. The class given is ADME, organism-based. To be noted: in vivo.
Data set [9] concerns HEY. The experiment in a line: Antimigratory activity in human HEY cells after 24 hrs by crystal violet staining-based Transwell assay. In kind it is functional, cell-based. The gist of the method: (§2)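 Human ovarian cancer HEY cells were tested in a matrigel-based Transwell invasion assay, with cells invading the matrigel membrane and migrating from the upper to the lower chamber. Treatment was at 12.5, 25 and 50 µM for 24 h, with a DMSO control. Cells per view were counted after crystal violet staining. Treated groups were compared with control by t test.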

Data set [10] has as its system HEY. The data set is described as follows: Antiinvasive activity in human HEY cells assessed as reduction in number of cells invading matrigel membrane at 50 uM after 24 hrs by crystal violet staining-based Transwell assay. In kind it is functional. Set-up: scale not given: the % may be the effect or the level left. The procedure, abridged: as §2
Data set [11] is described as follows: Apparent clearance in Sprague-Dawley rat at 10 mg/kg, po after 15 mins to 24 hrs by LC-MS/MS method. In kind it is ADME, organism-based. The settings on record: in vivo, read-out: CL(app) (converted). The gist of the method: as §1
Data set [12] concerns HEY. The data set is described as follows: Cytotoxicity against human HEY cells at 6.25 to 100 uM after 48 hrs by MTT assay relative to control. In kind it is cell-based. The procedure, abridged:
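HEY cell viability was measured by MTT assay after exposure to 6.25–100 µM, with DMSO as control. Medium was checked by microscope for solid particles.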

In data set [13] the test system is HEY. The experiment in a line: Antimigratory activity in human HEY cells at 50 uM after 24 hrs by crystal violet staining-based Transwell assay. The class given is functional. The procedure, abridged: as §2
Data set [14] can be described thus: AUC (0 to infinity) in Sprague-Dawley rat at 10 mg/kg, po after 15 mins to 24 hrs by LC-MS/MS method. Set-up: dose 10 mg/kg, route oral, time infinity. In kind it is ADME, organism-based. The settings on record: in vivo.
Data set [15] is described as follows: Terminal half life in Sprague-Dawley rat at 10 mg/kg, iv by LC-MS/MS method. The class given is ADME, organism-based. The settings on record: in vivo, read-out: beta t1/2 (converted). The procedure, abridged: as §1
A short description of data set [16]: Apparent clearance in Sprague-Dawley rat at 10 mg/kg, iv after 15 mins to 24 hrs by LC-MS/MS method. In kind it is ADME, organism-based. The settings on record: in vivo, read-out: CL(app) (converted). The procedure, abridged:
as §1

Data set [17] in a line: Apparent volume of distribution in Sprague-Dawley rat at 10 mg/kg, iv after 15 mins to 24 hrs by LC-MS/MS method. The class given is ADME, organism-based. The settings on record: in vivo, read-out: Vz (converted). The gist of the method: as §1
The nature of data set [18]: AUC (0 to infinity) in Sprague-Dawley rat at 10 mg/kg, iv after 15 mins to 24 hrs by LC-MS/MS method. The class given is ADME, organism-based. Further details: dose 10 mg/kg, time infinity, route intravenous. The settings on record: in vivo.
Data set [19] has as its system HEY. The data set is described as follows: Antiinvasive activity in human HEY cells assessed as reduction in number of cells invading matrigel membrane after 24 hrs by crystal violet staining-based Transwell assay. The class given is functional, cell-based. The procedure, abridged:
as §2

The nature of data set [20]: AUC (0 to 24 hrs) in Sprague-Dawley rat at 10 mg/kg, po by LC-MS/MS method. Set-up: dose 10 mg/kg, time < 24 hr, route oral. The settings on record: in vivo. The class given is ADME, organism-based.

Chain of Matrix metalloproteinase-9 (P14780 whole entry): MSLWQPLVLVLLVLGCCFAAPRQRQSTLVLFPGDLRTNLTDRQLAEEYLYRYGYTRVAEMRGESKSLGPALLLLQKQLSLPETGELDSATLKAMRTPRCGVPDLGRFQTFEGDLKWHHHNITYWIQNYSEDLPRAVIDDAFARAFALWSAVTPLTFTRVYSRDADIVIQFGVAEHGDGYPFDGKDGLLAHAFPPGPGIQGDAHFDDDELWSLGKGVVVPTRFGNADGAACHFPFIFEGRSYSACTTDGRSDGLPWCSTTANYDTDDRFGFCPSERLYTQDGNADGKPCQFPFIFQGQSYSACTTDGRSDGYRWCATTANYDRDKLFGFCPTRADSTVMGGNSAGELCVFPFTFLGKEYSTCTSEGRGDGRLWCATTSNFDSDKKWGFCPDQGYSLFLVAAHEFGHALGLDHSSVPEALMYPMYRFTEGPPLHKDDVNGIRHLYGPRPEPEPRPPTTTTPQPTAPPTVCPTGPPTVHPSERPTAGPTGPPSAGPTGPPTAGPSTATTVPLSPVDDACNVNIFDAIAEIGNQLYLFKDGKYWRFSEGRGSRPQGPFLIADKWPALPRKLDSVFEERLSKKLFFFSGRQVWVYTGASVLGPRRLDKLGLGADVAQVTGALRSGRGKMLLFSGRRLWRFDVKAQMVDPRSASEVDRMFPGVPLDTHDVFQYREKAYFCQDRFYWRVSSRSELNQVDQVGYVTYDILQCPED
Chain of 72 kDa type IV collagenase (P08253 whole entry): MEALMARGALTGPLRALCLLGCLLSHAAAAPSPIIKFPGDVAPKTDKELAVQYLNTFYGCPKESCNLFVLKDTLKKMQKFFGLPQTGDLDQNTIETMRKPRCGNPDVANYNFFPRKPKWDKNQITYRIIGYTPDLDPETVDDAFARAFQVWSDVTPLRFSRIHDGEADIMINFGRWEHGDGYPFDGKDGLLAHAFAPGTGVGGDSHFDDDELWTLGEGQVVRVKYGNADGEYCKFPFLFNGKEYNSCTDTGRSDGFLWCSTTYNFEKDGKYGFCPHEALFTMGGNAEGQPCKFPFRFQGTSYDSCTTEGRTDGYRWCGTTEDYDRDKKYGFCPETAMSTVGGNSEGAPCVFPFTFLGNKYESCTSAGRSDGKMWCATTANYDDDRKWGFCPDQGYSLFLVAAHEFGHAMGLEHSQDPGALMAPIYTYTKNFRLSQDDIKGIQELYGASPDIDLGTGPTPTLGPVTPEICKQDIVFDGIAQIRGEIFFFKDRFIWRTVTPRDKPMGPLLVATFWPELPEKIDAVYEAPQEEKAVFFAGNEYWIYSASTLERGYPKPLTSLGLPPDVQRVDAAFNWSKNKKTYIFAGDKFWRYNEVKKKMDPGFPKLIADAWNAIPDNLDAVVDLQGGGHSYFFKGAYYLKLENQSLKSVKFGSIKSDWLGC

As for `CNC(=O)[C@H](Cc1c[nH]c2ccccc12)NC(=O)[C@@H](CC(=O)Nc1ccccc1NC(C)=O)CC(C)C`, the “Ratio IC50” value in data set [1] is “inactive”. The IC50 in [2] was greater than 10000 nM; in data set [3], 155 nM.
Turning to `CNC(=O)[C@H](Cc1c[nH]c2ccccc12)NC(=O)[C@@H](CC(=O)Nc1ccc(C)cc1N)CC(C)C`, the “Ratio IC50” value in [1] is “inactive”. Also, the IC50 was greater than 10000 nM in data set [2] and 7300 nM in [3].
For the molecule `CNC(=O)[C@H](Cc1c[nH]c2ccccc12)NC(=O)[C@@H](CC(=O)Nc1ccccc1N)CC(C)C`, the logP in [4] turned out to be 1.91. Also, the AUC(0-t) at 24 h stood at 3070 ng·h/mL in [5] and 36.2 ng·h/mL in data set [20]. Further, the Vz in data set [6] came to 579.41 L/kg. For the same molecule, the half-life in [7] was 5.64 h; in data set [15], 7.88 h. Further, the Ratio IC50 in data set [1] turned out to be 8310. In addition, the figures for the IC50 in data set [2] and in data set [3] were 0.19 nM and 1580 nM, respectively. Moreover, in [8], the bioavailability was determined as 4%. For the same molecule, the Activity result in [9] is “Dose-dependent effect”; in [10], 84.6%; in data set [12] it was “Non-toxic”; in [13], 84.6%; in data set [19], “Dose-dependent effect”. Besides, the CL/F in data set [11] is 1190 mL/min/kg. In addition, the AUC(0-inf) stood at 140 ng·h/mL in data set [14] and 3210 ng·h/mL in [18]. Moreover, in [16], the clearance was 52.2 mL/min/kg. The Vd in data set [17] was 35.8 L/kg.
On to `CNC(=O)[C@H](Cc1c[nH]c2ccccc12)NC(=O)[C@@H](CC(=O)Nc1cccc(N)c1)CC(C)C`, for which the Ratio IC50 in data set [1] amounted to 6.59. The IC50 in data set [2] came to 2.05 nM; in [3], 13.5 nM.
Take `CNC(=O)[C@H](Cc1c[nH]c2ccccc12)NC(=O)[C@@H](CC(=O)Nc1ccc(F)cc1N)CC(C)C`: the Ratio IC50 in data set [1] stood at 3.52. The IC50 was 2.2 nM in data set [2] and 7.75 nM in data set [3].
For `CNC(=O)[C@H](Cc1c[nH]c2ccccc12)NC(=O)[C@@H](CC(=O)Nc1ccc(Br)cc1N)CC(C)C` the same measures were 1.25, 21.8 nM and 27.3 nM.
For `CNC(=O)[C@H](Cc1c[nH]c2ccccc12)NC(=O)[C@@H](CC(=O)Nc1ccc(C(F)(F)F)cc1N)CC(C)C`, the “Ratio IC50” value in data set [1] was “inactive”. For the same molecule, the IC50 in [2] and in data set [3] was greater than 10000 nM each time.
The molecule `CNC(=O)[C@H](Cc1c[nH]c2ccccc12)NC(=O)[C@@H](CC(=O)NO)CC(C)C` [ILOMASTAT] yielded a logP in [4] of 1.04. The molecule further returned an AUC(0-t) at 24 h in data set [5] of 2510 ng·h/mL. The molecule also gave a bioavailability in data set [8] of 0%. Moreover, in data set [15], the half-life is 0.25 h. For the same molecule, in data set [16], the clearance is 66.5 mL/min/kg. Besides, the Vd in [17] is 1.43 L/kg. In data set [18], this molecule gave an AUC(0-inf) of 2510 ng·h/mL.
For the molecule `CNC(=O)[C@H](Cc1c[nH]c2ccccc12)NC(=O)[C@@H](CC(=O)Nc1ccc(C(=O)c2ccccc2)cc1N)CC(C)C`, the “Ratio IC50” value in data set [1] was “inactive”. In addition, the IC50 in data set [2] and in data set [3] was greater than 10000 nM in each case.

The values above are taken from ChEMBL document CHEMBL3792275 (Bioorg Med Chem Lett, 2016).
